ABHD5 PLIN5 PPI – inhibitors of human ABHD5-perilipin-5 interaction | Q00G26+Q8WTS1 | Split G. princeps luciferase complementation, luminescence, 4 h | inhibition, % at 4 µM | 360,000 tested, 0.78% active;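 active means inhibition above the mean inhibition across every tested compound plus 3 SD, cut at about 22% in these data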;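 further: 0% = DMSO only wells and the 100% control is not disclosed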
Target sequence (Q00G26 whole entry, looked up): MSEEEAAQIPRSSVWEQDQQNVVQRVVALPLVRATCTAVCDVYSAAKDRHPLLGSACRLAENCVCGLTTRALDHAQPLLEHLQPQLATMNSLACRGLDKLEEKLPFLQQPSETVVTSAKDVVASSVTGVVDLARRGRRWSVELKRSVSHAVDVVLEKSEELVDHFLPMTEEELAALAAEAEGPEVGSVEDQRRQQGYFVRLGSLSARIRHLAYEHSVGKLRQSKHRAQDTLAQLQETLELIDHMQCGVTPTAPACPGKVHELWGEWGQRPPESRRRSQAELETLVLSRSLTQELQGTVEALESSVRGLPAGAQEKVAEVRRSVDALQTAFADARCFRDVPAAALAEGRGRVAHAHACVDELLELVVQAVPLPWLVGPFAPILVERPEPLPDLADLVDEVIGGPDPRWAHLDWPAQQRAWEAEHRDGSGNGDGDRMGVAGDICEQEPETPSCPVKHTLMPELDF
Target sequence (Q8WTS1 whole entry, looked up): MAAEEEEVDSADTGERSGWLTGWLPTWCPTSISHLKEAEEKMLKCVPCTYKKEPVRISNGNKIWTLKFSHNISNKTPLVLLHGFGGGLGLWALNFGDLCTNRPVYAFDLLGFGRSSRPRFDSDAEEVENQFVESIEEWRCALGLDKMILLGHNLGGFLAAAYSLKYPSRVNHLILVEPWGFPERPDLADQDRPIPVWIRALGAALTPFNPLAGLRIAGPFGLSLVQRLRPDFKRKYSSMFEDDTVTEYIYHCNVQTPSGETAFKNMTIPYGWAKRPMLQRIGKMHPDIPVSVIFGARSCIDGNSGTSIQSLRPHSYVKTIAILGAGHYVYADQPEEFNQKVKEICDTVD
APOBEC3G inh – inhibitors of human APOBEC3G DNA deaminase | inhibition, % at 20 µM | 330,000 tested, 0.28% active | recombinant A3G, ssDNA deamination FAM/TAMRA fluorescence | Q9HC16;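 active means inhibition of at least 40% at 20 µM, with no more than 30% in the related APOBEC3A deaminase screen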;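 further: plate controls were DMSO wells with A3G for no effect and wells lacking A3G enzyme for full effect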
APOBEC3A inh – blocks human APOBEC3A ssDNA deamination. 330,000 tested, 0.41% active. inhibition, % at 20 µM. P31941. AID 493011. recombinant A3A, FAM/TAMRA ssDNA deamination fluorescence;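 active means at least 40% inhibition at 20 µM here, with at most 30% in a related deaminase screen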;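 further: plate controls were A3A with DMSO for no effect and wells lacking A3A enzyme for full effect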
FN deposition inh – fibronectin deposition inhibition; AH1F fibroblasts, Alexa488-fibronectin deposition fluorescence, overnight; inhibition, % at 12.6 µM; 350,000 tested, 0.086% active;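 active means mean inhibition across replicates of 30% or more, regardless of how many single replicates reach that level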;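 further: positive control wells lacked labelled fibronectin entirely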
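Assay system: AH1F fibroblasts / Quantity: 10000 cells per well / Medium: DMEM plus 2% serum, read in PBS / Reagent: labelled fibronectin 24 nM / Dosing: single dose, pinned / Times: 1 h cell attachment, overnight exposure to compound and label / Signal: fluorescence, ex 485 nm, em 525 nm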
ABHD5-PLIN5 conf – ABHD5-PLIN5 interaction inhibition, confirmed; shares compounds with ABHD5 PLIN5 PPI; biochemical ABHD5-PLIN5 interaction, luminescence; inhibition, % at 4 µM; 2,200 tested, 67% active; AID 651612; in the data active means inhibition above about 23%;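 further: 0% = DMSO vehicle wells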
HNF4 counter – HNF4 split-luciferase signal hit, counter-screen; AID 651674; shares compounds with ABHD5 PLIN5 PPI; inhibition, % at 4 µM; 2,200 tested, 77% active; HNF4 dimerization, luminescence, biochemical;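 active means mean inhibition across replicate wells exceeding the computed hit threshold, cut at about 13% in these data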;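 further: light from luciferase halves that rejoin when HNF4 fusion proteins dimerize; 0% = DMSO only wells and the 100% control is not given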
An asterisk follows results filed as active; / = no result shown. Shown are actives, neighbours in structure and some others; about 1.2% of the full set was active somewhere.

SMILES | ABHD5 PLIN5 PPI | APOBEC3G inh | APOBEC3A inh | FN deposition inh | ABHD5-PLIN5 conf | HNF4 counter
Cc1ccc(-c2c(C)cc3oc(=O)cc(-c4ccccc4)c3c2C)cc1 | -4 | 2 | 1 | / | / | /
CCCCn1c(=O)n(CC(=O)Nc2ccc(C)c(Cl)c2)c(=O)c2c1ncn2Cc1ccco1 | 36* | -1 | -1 | / | 26* | 9
COc1cc2sc(-c3ccc(S(C)(=O)=O)cc3)c(C(=O)NCCCCO)c2cc1OC | 6 | -10 | -4 | -2 | / | /
O=C(O)CCS(=O)(=O)c1nc(-c2cccs2)cc(C(F)(F)F)n1 | 28* | 0 | 0 | / | 59* | 66*
COc1ccc(OC)c(NC(=O)CN2C(=O)CSc3ccc(S(=O)(=O)N4CCCC4)cc32)c1 | 54* | 0 | 1 | 5 | 1 | 7
CSc1cccc(N=C2C(=O)Nc3ccccc32)c1 | -3 | -4 | -3 | 8 | / | /
COc1ccc(NC(=O)/C(Cl)=C(/Cl)S(=O)Cc2ccccc2)cn1 (configuration not stated) | 95* | -6 | 0 | / | 97* | 103*
C[C@@H]1CN([C@H](C)CO)C(=O)c2cc(NS(=O)(=O)c3ccc(Cl)cc3)ccc2O[C@@H]1CN(C)Cc1ccc(C(=O)O)cc1 | / | / | / | 0 | / | /
CCC(=O)N[C@@H]1CC[C@H](CC(=O)NCC2CC2)O[C@H]1CO | / | / | / | -6 | / | /
N#Cc1cc2c(=O)n3ccccc3nc2n(Cc2ccco2)c1=NC(=O)c1ccco1 | 50* | 63 | 63 | -7 | 7 | 26*
CCCNC(=O)c1nnsc1S(=O)c1ccc(Cl)cc1 (configuration not stated) | 75* | -1 | 3 | / | 96* | 108*
Cc1cn([C@@H](CCCCNC(=O)OC(C)(C)C)C(=O)NCCCCCCCCCCC(=O)N2CCN(C(=O)OC(C)(C)C)CC2)nn1 | 24* | -7 | -3 | / | 3 | -10
CCN1CCN(CC(O)COCc2ccccc2)CC1 (configuration not stated) | 3 | -5 | -2 | / | / | /
COc1cc(C)c2sc3ccccc3c(=O)c2c1NCCN(C)C | 32* | / | / | 5 | 27* | 8
C=CCn1c(SCc2ccc3c(c2)OCO3)nc2scc(-c3ccco3)c2c1=O | 36* | -2 | 1 | 6 | 17 | 10
Cc1cccc(N2CCN(C(=S)Nc3ccc4nc(N5CCN(C)CC5)cc(C)c4c3)CC2C)c1 (configuration not stated) | 25* | -7 | 1 | -1 | 10 | -4
CC(C)[C@@H]1C/C=C\C[C@@H](c2ccc(F)cc2)NC(=O)[C@H](C)CC(=O)N1 | / | / | / | -8 | / | /
C[C@@H]1CN([C@@H](C)CO)C(=O)c2cc(NS(=O)(=O)c3ccc(Cl)cc3)ccc2O[C@H]1CN(C)Cc1ccc2c(c1)OCO2 | / | / | / | -2 | / | /
CCCNC(=O)C[C@H]1C[C@@H]2c3cc(NC(=O)c4cccnc4)ccc3O[C@@H]2[C@@H](CO)O1 | / | / | / | -12 | / | /
C[C@H](CO)N1C[C@H](C)[C@H](CN(C)C(=O)Nc2ccccc2)OCCCC[C@H](C)Oc2ccc(NC(=O)c3ccncc3)cc2C1=O | / | / | / | 3 | / | /
O=C(Nc1ccc(Cl)cc1)N[C@@H]1CC[C@H](CCNC(=O)c2cc(Cl)cc(Cl)c2)O[C@@H]1CO | / | / | / | -1 | / | /
CCCCCCCCN1C(=O)[C@H](CC(=O)NCc2ccc(C)o2)C[C@@]2(C(=O)OC)CCCCC=C12 | 36* | / | / | 18 | 23* | 7
Cc1ccc(-c2csc(NC(=O)Cc3ccc(F)cc3)n2)o1 | 30* | 11 | -3 | -2 | 60* | 94*
CC1Sc2ccc(S(=O)(=O)N3CCC(C(=O)NCc4ccc(Cl)cc4)CC3)cc2NC1=O (configuration not stated) | 27* | -6 | 0 | -5 | 43* | /
O=C(OCC(=O)N1N=C(c2ccc(Cl)cc2)CC1c1ccco1)c1cncc(Br)c1 (configuration not stated) | 35* | -2 | 3 | -2 | 76* | 89*
SMILES | ABHD5 PLIN5 PPI | APOBEC3G inh | APOBEC3A inh | FN deposition inh | ABHD5-PLIN5 conf | HNF4 counter
CC(C)c1ccc(N2C=Nc3ccc(C(C)C)cc3C2)cc1 | 36* | 4 | 1 | 15 | 24* | 10
C=CCn1c(SCC(C)=O)nc2scc(-c3ccco3)c2c1=O | 34* | 18 | 12 | 6 | 54* | 85*
O=C(N/N=C/c1cccc2ccccc12)c1ccncc1 | -8 | -8 | -7 | 7 | / | /
Cc1ccc2nc(N(CCN(C)C)C(=O)/C=C/c3cccs3)sc2c1 | 35* | -5 | -3 | 2 | 18 | 6
COc1cc2sc(-c3ccc(S(C)(=O)=O)cc3)c(C(=O)NCc3ccc(C)o3)c2cc1OC | 33* | -6 | -4 | -3 | 9 | 20*
COc1ccc(CN(C)C[C@@H]2Oc3c(NC(=O)C4CC4)cccc3C(=O)N([C@H](C)CO)C[C@H]2C)cc1 | / | / | / | 11 | / | /
